Source: PubChem BioAssay (several laboratories)
KCNQ1 pot – human KCNQ1 channel potentiation or activation | P51787 | CHO-K1 KCNQ1, thallium flux FluxOR fluorescence; stronger effect = higher value | B-score at 10 µM | actives 0.35% (n = 310,000);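 active means fluorescence ratio B-score, a plate-corrected score, at least three library SD, with initial intensity B-score within 5 SD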
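System: CHO-K1 cells stably expressing KCNQ1 / Medium: assay buffer for compound exposure, DMSO matched across wells / Reagent: thallium- and potassium-containing depolarizing buffer / Compound: one concentration, matched DMSO / Incubation: 20 min compound pretreatment at room temperature / Measured by: kinetic FluxOR fluorescence, 10 s baseline plus 110 s post-stimulus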
KCNK3 inh – human KCNK3 channel inhibition, primary screen | actives 0.84% (n = 340,000) | CHO-KCNK3 thallium flux, FluxOR fluorescence; stronger effect = lower value | O14649 | B-score at 10 µM;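 active means B-score under library mean minus 4 SD, starting fluorescence ratio at most library mean plus 5 SD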;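 further: more negative B-score means stronger inhibition of thallium flux through KCNK3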
Cl transport mod – KCC2 (human) Cl- transport modulation; Q9H2X9; actives 2.2% (n = 190,000); KCC2 cells, thallium flux FluoZin-2 fluorescence; B-score of Tl+ flux slope (higher = more flux/activation; lower = inhibition) at 10 µM; AID 1456;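 active means thallium flux slope and its plate-corrected score both differing from the plate sample mean at a set confidence after two filtering rounds, in either direction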;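 further: slope of fluorescence scaled to starting intensity during 10 to 20 s after thallium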
KCNK9 block – human KCNK9 channel inhibition; HEK293 KCNK9, FluxOR thallium flux fluorescence; stronger effect = lower value; B-score at 10 µM; actives 1.2% (n = 310,000); AID 488922;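 active means ratio B-score over 3 SD below the library mean, with starting fluorescence within 5 SD of its mean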;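 further: negative B-score means less thallium flux so channel inhibition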
hERG protect – hERG (human) protection from proarrhythmic block. Q12809. AID 1511. actives 0.51% (n = 310,000). activation (rescue from dofetilide block), less the hit threshold, % at 10 µM. CHO-hERG, FluxOR thallium flux, dofetilide IC70 present;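 active means activation above the mean of controls blocked by dofetilide plus 5 SD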;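 further: thallium influx through hERG after potassium depolarization seen as dye fluorescence rise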
Target sequence (Q12809 whole entry, looked up): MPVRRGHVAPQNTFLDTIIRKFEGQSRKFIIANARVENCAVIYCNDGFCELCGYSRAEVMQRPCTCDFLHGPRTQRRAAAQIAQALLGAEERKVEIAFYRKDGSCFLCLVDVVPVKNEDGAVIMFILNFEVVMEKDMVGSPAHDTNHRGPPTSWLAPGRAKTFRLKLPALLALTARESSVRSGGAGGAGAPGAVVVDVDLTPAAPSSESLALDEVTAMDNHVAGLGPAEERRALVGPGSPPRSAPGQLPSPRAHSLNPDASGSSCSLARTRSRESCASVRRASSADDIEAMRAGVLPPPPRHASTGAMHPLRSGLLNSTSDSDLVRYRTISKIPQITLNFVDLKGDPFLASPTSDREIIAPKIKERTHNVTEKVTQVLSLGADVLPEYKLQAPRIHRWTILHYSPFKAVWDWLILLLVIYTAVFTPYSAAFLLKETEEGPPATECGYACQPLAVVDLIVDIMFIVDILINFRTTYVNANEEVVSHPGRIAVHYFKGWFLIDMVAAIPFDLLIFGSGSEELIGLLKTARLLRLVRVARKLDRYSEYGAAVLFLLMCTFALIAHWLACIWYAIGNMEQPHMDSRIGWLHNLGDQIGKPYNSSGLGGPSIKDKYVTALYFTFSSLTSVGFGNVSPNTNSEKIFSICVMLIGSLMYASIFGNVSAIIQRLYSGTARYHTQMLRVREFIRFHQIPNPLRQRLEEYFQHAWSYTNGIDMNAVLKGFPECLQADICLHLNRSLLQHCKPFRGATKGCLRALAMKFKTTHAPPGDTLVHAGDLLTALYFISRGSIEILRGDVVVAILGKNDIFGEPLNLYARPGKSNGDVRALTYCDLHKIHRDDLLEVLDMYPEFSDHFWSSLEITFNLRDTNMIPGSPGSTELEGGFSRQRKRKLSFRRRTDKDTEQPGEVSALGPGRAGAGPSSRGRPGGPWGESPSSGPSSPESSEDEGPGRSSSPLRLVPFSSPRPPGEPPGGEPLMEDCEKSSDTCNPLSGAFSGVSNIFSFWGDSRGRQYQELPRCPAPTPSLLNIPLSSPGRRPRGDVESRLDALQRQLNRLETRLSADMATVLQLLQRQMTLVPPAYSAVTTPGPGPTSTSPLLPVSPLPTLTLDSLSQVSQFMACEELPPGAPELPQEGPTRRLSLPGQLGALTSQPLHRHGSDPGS
KCNQ1 block – blocks the human KCNQ1 potassium channel; P51787; CHO-K1 KCNQ1, FluxOR thallium flux fluorescence; stronger effect = higher value; B-score at 10 µM; actives 1.3% (n = 310,000); AID 2642;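 active means compounds whose thallium flux B-score, printed positive for inhibition, exceeds three library SD while starting fluorescence stays within three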;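 further: channel opened by potassium depolarization with thallium stimulus after 20 min compound exposure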
KCNK9 inh conf – confirmation of human KCNK9 potassium channel inhibitors; inhibition, % at 10 µM; AID 492992; HEK293 KCNK9 cells, FluxOR thallium flux fluorescence; shares compounds with KCNK9 block; actives 43% (n = 4,900);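 active means thallium signal inhibited by more than 5 SD of the compound-free buffer control wells, on both duplicate plates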;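 further: 0% = assay buffer control wells without compound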
Kir2-1 spec – selectivity of KCNK9 modulators against mouse Kir2.1; Kir2.1 cells, FluxOR thallium flux fluorescence; inhibition, % at 10 µM; actives 4% (n = 4,900); shares compounds with KCNK9 block;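 active means thallium signal drop more than 5 SD beyond the mean of the no-compound control wells, seen in both duplicate plates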;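 further: signal is fluorescence rise after thallium addition divided by baseline fluorescence; plate controls were assay buffer only for no effect and full block by chlorpromazine control for full effect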
HEK293 Tl ctr – second counter-screen for KCNK9 modulators: effect in non-induced cells. shares compounds with KCNK9 block. actives 40% (n = 4,900). AID 492997. inhibition, % at 10 µM. non-induced KCNK9-HEK293, FluxOR thallium flux;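 active means thallium signal drop beyond 5 SD of the untreated control mean, on both duplicate plates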;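 further: plate controls were buffer only IC0 wells for no effect and SID17386958 at its maximal inhibitory level for full effect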
Starred values were filed as active, the others as inactive. Sampled rows, rich in hits. Any-hit rate of the full collection: about 4.1%.

`CC1CCN(c2ccc(C(=O)Nc3ccc4c(c3)OCO4)cc2[N+](=O)[O-])CC1` gave KCNQ1 pot inactive, KCNK3 inh inactive, Cl transport mod -0.032, KCNK9 block inactive, hERG protect -8 and KCNQ1 block inactive.
For COc1ccc2cc1Oc1ccc(cc1)C[C@H]1c3c(cc(OC)c4c3Oc3c(ccc5c3[C@H](C2)N(C)CC5)O4)CCN1C the results were KCNK3 inh inactive.
N#Cc1nc(COc2ccccc2Cl)oc1NCc1ccc(F)cc1 was read as KCNQ1 pot inactive, KCNK3 inh inactive, KCNK9 block inactive, hERG protect -11 and KCNQ1 block inactive.
Screening CCOC(=O)C1CCN(C(=O)c2ccc(OC3CCN(C(=O)COC)CC3)cc2)CC1 returned KCNQ1 pot inactive, KCNK3 inh inactive, KCNK9 block inactive, hERG protect -5 and KCNQ1 block inactive.
O=c1[nH]c2cc3c(cc2cc1CN(CCN1CCOCC1)C(=S)NCC1CCCO1)OCO3 (stereo not drawn) was read as KCNQ1 pot inactive, KCNK3 inh inactive, Cl transport mod -0.16, KCNK9 block inactive, hERG protect -15 and KCNQ1 block inactive.
`CCOc1ccccc1C(=O)OCC(=O)Nc1cccc(S(=O)(=O)N2CCCC2)c1` gave KCNK3 inh inactive.
`CCCCSc1nnc(-c2ccccc2)c2ccccc12` gave KCNQ1 pot inactive, KCNK3 inh inactive, Cl transport mod -0.24, KCNK9 block -15*, hERG protect -17, KCNQ1 block inactive, KCNK9 inh conf 38%*, Kir2-1 spec inactive and HEK293 Tl ctr 42%*.
CCOC(=O)C1=C(C)NC(=S)NC1c1ccc(-c2cccc(Cl)c2C)o1 (stereo not drawn) was read as KCNQ1 pot inactive, KCNK3 inh inactive, Cl transport mod 0.17, KCNK9 block -8.6*, hERG protect -7, KCNQ1 block inactive, KCNK9 inh conf inactive, Kir2-1 spec inactive and HEK293 Tl ctr inactive.
COc1ccc(NC(=O)Cn2cc(C(C)=O)c3ccccc32)cc1 was read as KCNQ1 pot inactive, KCNK3 inh inactive, KCNK9 block inactive, hERG protect -14 and KCNQ1 block inactive.
Screening COc1ccc(C)cc1S(=O)(=O)N(CC(=O)Nc1cc([N+](=O)[O-])ccc1C)c1ccc(C)c(C)c1 returned KCNQ1 pot inactive, KCNK3 inh inactive, Cl transport mod -0.2, KCNK9 block inactive, hERG protect -8 and KCNQ1 block inactive.
Screening Cc1cccc(N2CCN(C(=O)COc3ccc4ccc(=O)oc4c3)CC2)c1C returned KCNQ1 pot inactive, KCNK3 inh inactive, KCNK9 block inactive, hERG protect -9 and KCNQ1 block inactive.
O=[N+]([O-])c1ccccc1SN(Cc1ccccc1)c1ccccn1 was read as KCNQ1 pot inactive, KCNK3 inh inactive, Cl transport mod -0.23, KCNK9 block -8.6*, hERG protect -6, KCNQ1 block inactive, KCNK9 inh conf 40%*, Kir2-1 spec inactive and HEK293 Tl ctr 44%*.
For O=C(CN1CCN(c2cccc(Cl)c2)CC1)NC1CCCc2ccccc21 (stereo not drawn) the results were KCNQ1 pot inactive, KCNK3 inh inactive, KCNK9 block inactive, hERG protect -14, KCNQ1 block inactive, KCNK9 inh conf inactive, Kir2-1 spec inactive and HEK293 Tl ctr inactive.
`COc1ccc(C(=O)NC2CCN(CC(=O)NCc3ccccc3F)CC2)cc1` gave KCNQ1 pot inactive, KCNK3 inh inactive, KCNK9 block inactive, hERG protect 0 and KCNQ1 block inactive.
Screening CCS(=O)(=O)N1CCN(C(=O)C(c2ccccc2)c2ccccc2)CC1 returned KCNQ1 pot inactive, KCNK3 inh inactive, KCNK9 block inactive, hERG protect -9 and KCNQ1 block inactive.
`CC(C)CN(CCNC(=O)CN1C(=O)COc2ccc(S(=O)(=O)N3CCOCC3)cc21)CC(C)C` gave KCNQ1 pot inactive, KCNK3 inh inactive, KCNK9 block inactive, hERG protect -9 and KCNQ1 block inactive.
Screening NS(=O)(=O)c1ccc(NCc2cc(Cl)ccc2OCc2ccc(F)cc2)cc1 returned KCNQ1 pot inactive, KCNK3 inh inactive, Cl transport mod -1.5, KCNK9 block -13*, hERG protect -7, KCNQ1 block inactive, KCNK9 inh conf 50%*, Kir2-1 spec inactive and HEK293 Tl ctr 42%*.
For O=C(Nc1cccc(S(=O)(=O)N2CCCCC2)c1)C1CCN(C(=O)c2ccc(Cl)cc2)CC1 the results were KCNK3 inh inactive.
Screening Cc1ccc(Cl)cc1NC(=O)CNC(=O)N1CC(=O)Nc2ccccc21 returned KCNQ1 pot inactive, KCNK3 inh inactive, KCNK9 block inactive, hERG protect -6 and KCNQ1 block inactive.
For COC(=O)c1sccc1NC(=O)Nc1ccc(Cl)c(Cl)c1 the results were KCNQ1 pot inactive, KCNK3 inh inactive, Cl transport mod 0.028, KCNK9 block inactive, hERG protect -4 and KCNQ1 block inactive.
`COCCn1c(SCC(=O)Nc2cc(C)on2)nc2cc(Cl)ccc2c1=O` gave KCNK3 inh inactive.
O=C(O)c1ccc(Cl)c(S(=O)(=O)N(Cc2ccccc2)c2ccc(Cl)cc2)c1 was read as KCNQ1 pot inactive, KCNK3 inh inactive, KCNK9 block inactive, hERG protect -16, KCNQ1 block inactive, KCNK9 inh conf inactive, Kir2-1 spec inactive and HEK293 Tl ctr inactive.
